G6PDH counter: inhibits Leuconostoc G6PDH, flagging false hits in G6PDH-based assays. Purified L. mesenteroides G6PDH, diaphorase/resazurin coupled fluorescence, 45 min. inhibition, % at 5 µM. 200,000 tested, 0.12% active. AID 1020; in the data active = inhibition above about 50%
Diaphorase inh: diaphorase inhibition or chemical oxidation counter-screen | diaphorase resazurin-to-resorufin fluorescence, NADH, 16 min; bacterial (C. kluyveri) enzyme, not human | inhibition, % at 20 µM | 190,000 tested, 0.69% active | AID 1217;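 active = primary screen inhibition at 20 µM above a set limit, cut at about 50% in these data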
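System: Diaphorase enzyme from Clostridium kluyveri | Amount: Enzyme working solution with 0.14 U/mL diaphorase | Benchmarks: No-NADH positive control and DMSO neutral control | Signal: Fluorescence of resorufin formed from resazurin, Ex 544/Em 590 nm | Schedule: 16-min room-temperature incubation before reading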
Diaphorase act: diaphorase activation or chemical reduction counter-screen; activation factor at 20 µM; AID 1229; Diaphorase/resazurin coupled assay, resorufin fluorescence, 16 min; hits give high values; 1 = vehicle wells, 0 = NADH-free wells; 190,000 tested, 0.005% active;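 active = diaphorase activity raised at least twofold by the compound at 20 µM; inactive = activation factor below 2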
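Assay system: bacterial diaphorase enzyme (C. kluyveri) / Input: enzyme 0.07 U/mL final / Medium: 50 mM HEPES pH 7.4 with 4.542 mM MgCl2, 0.005% Tween 20 / Doses: single compound dose of 20 µM, 1% DMSO final / Incubation: 16 min enzyme reaction, ambient temperature / Signal: fluorescence, excitation 544 nm and emission 590 nm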
PMI act: phosphomannose isomerase (human) activation | 190,000 tested, 0.005% active | purified human PMI, coupled resazurin fluorescence, 20 min; hits give high values; 1 = vehicle control, 0 substrate-free wells | activation factor at 20 µM | P34949 | AID 1214;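 active = activation factor of 2 or more at 20 µM, relative to plate controls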
Target sequence (P34949 whole entry, looked up): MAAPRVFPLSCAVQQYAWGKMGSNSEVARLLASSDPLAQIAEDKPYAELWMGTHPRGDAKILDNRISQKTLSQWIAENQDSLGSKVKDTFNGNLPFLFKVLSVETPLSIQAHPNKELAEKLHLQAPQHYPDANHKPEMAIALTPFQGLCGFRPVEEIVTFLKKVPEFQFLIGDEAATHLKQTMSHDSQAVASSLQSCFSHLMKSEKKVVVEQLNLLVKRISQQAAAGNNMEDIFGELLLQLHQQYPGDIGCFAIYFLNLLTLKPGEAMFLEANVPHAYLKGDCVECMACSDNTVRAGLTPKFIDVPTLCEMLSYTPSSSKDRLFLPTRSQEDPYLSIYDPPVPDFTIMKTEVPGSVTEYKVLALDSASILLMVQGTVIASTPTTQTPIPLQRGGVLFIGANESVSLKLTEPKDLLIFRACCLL
PMI act hi M6P: PMI (human) activation, high substrate; coupled PMI enzyme assay, resazurin fluorescence, 20 min; hits give high values; 1 = untreated enzyme, 0 = substrate-free blank; activation factor at 20 µM; 190,000 tested, 0.34% active; AID 1216;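 active = activation factor of 2 or more at 20 µM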
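Test system: human PMI in coupled enzyme assay; Input: PMI at 15 ng/mL final; Medium: HEPES buffer, pH 7.4; Schedule: 20 min incubation at room temperature; Technique: resorufin fluorescence at Ex 544/Em 590 nm; Compound: 20 µM single dose; Probe or stimulus: Near-saturating mannose-6-phosphate, 1.0 mM.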
Of the large screens only hits and unclear results are named; the others gave an inactive call. This is a sample that favours compounds with a hit; in the whole collection about 1.1% have one here.

O=C(CSCc1nc2c(nnn2Cc2ccc(F)cc2)c(=O)[nH]1)Nc1cccc(C(F)(F)F)c1	none
Cc1ccc(/C=N/Nc2cccc3cccnc23)c(O)c1	PMI act hi M6P 2
CC1=CC(C)(C)Nc2ccc(OC(=O)CN3C(=O)c4cccc5cccc(c45)C3=O)cc21	Diaphorase inh 58
O=c1/c(=C/c2ccc(O)c([N+](=O)[O-])c2)sc2nc3ccccc3n12	Diaphorase inh 113
CCn1ncc([N+](=O)[O-])c1C(=O)Nc1c(C)nn(Cc2ccc(F)cc2)c1C	none
CNc1ccc(Br)cc(C(=O)/C=C/c2cccc(Cl)c2Cl)c1=O	Diaphorase inh 68
CCCNC(=O)NNC(=O)c1ccc(F)cc1	none
O=C(O)C1Nc2c(O)cc(Cl)c([N+](=O)[O-])c2C2C=CCC12 (centres undefined)	Diaphorase inh 71, PMI act hi M6P 2.2
CC(C)CC1NC(=S)N(C2CCCCC2)C1=O (centres undefined)	none
Oc1ccc(/C=N/NC(=S)N2CCOCC2)cc1	none
O=C(/C=C/c1ccoc1)c1ccccc1O	none
O=C(O)c1ccc(Nc2nc(-c3cc4ccccc4oc3=O)cs2)cc1O	Diaphorase inh 88
O=C(NC1CCCC1)C(=O)N(Cc1cccnc1)C(C(=O)NCC1CCCO1)c1ccco1 (centres undefined)	none
CCOC(=O)c1nc2cc3n(c(C)c-2c1C)C(C)C(C)=C3C (centres undefined)	none
Cc1ccc(N2C(=O)C3N=NN(CC(=O)N4N=C(c5ccccc5)CC4c4ccccc4)C3C2=O)cc1 (centres undefined)	none
COc1ccc(C(=O)/C=C/c2ccc(O)cc2)cc1	none
Cc1cc(C)n(C(=O)CCCn2cc([N+](=O)[O-])cn2)n1	none
CCOc1cc(C2CC(=O)N3CN(C4CCCCC4)CSC3=C2C#N)ccc1O (centres undefined)	Diaphorase inh 58
CN1C(=O)/C(=C/c2ccccc2OCc2ccccc2)NC1=S	none
C=CCn1c2ccccc2c2nnc(SCCCn3c(=O)[nH]c4ccccc43)nc21	Diaphorase inh 57
CC(C)COCc1ccc(O)c2ncccc12	Diaphorase inh 55
CCCCN1C(=O)C(=Nc2cccc3cnccc23)c2ccccc21	none
Oc1ccc(COCc2ccccc2)c2cccnc12	none
Cc1ccc(CN(Cc2ccccc2)C(=S)NCC(=O)NCc2cccnc2)o1	none
S=c1[nH]nc(-c2cc(-c3ccco3)[nH]n2)n1-c1ccccc1Cl	Diaphorase inh 71
N#CC1=C(N)Oc2n[nH]c(-c3cccs3)c2C1c1ccsc1 (centres undefined)	Diaphorase inh 60
Cc1c(Cl)cccc1NS(=O)(=O)c1ccc2c(c1)C1C=CCC1C(c1ccc(C(=O)O)cc1)N2 (centres undefined)	Diaphorase inh 59
Clc1cncc(Cl)c1NNc1c2ccccc2nc2ccccc12	PMI act hi M6P 2.2
O=C(CC1C(=O)NCCN1CC(c1ccccc1)c1ccccc1)NC1CC1 (centres undefined)	none
CN=C(Nc1cccc(Cl)c1)SC1CC(=O)N(c2ccc(OC)cc2)C1=O (centres undefined)	none
Cc1cc(C)c(Nc2cc(S(=O)(=O)O)c(N)c3c2C(=O)c2ccccc2C3=O)c(C)c1	Diaphorase inh 80
CC(=O)N1CCN(C2=Nc3cccc4cccc2c34)CC1	G6PDH counter 56
O=C(/C=C/c1ccc(O)cc1)c1ccc(NC2=C(N3CCCCC3)C(=O)c3ccccc3C2=O)cc1	G6PDH counter 52
CCOC(=O)c1nc2cc3n(c(CC(C)C)c-2c1C)CC(C)=C3C	PMI act hi M6P 2.4
CCOC(=O)CNC(=O)CSc1nnc(NC(=O)c2ccccc2Cl)s1	none
Cc1ccc([N+](=O)[O-])cc1-c1[nH]c(-c2ccc(O)c(O)c2)nc1-c1ccccc1	Diaphorase inh 64
Cc1ccccc1OCC(=O)Nc1ccc2c(c1)n(C)c(=O)n2C	none
Nc1ccc(C(CC(=O)O)n2cccc2)cc1 (centres undefined)	none
Nc1cccc2cnccc12	Diaphorase inh 54
Cc1sc2nc[nH]c(=S)c2c1-c1ccccc1	Diaphorase inh 82
CCOC(=O)C(=O)NNc1ccccc1C	PMI act hi M6P 2.2
COc1ccccc1N1Cc2ccccc2C1	none
Nc1c(C(=O)NC2CC2)sc2nc3c(c(-c4ccco4)c12)CC/C3=C/c1ccco1	Diaphorase inh 87
